Experimental data published in ChEMBL document CHEMBL3407461 (J Med Chem, 2014).
In brackets after ≈: the same amount, converted by molar mass.

Experiments:
[1] = target: T1, Adenosine receptor A1 (Homo sapiens) (UniProt P30542); test: Displacement of [3H]R-PIA from human recombinant A1 adenosine receptor expressed in CHO cells at 10 uM after 60 mins by liquid scintillation counting; type: cell-based
T1 sequence (whole entry): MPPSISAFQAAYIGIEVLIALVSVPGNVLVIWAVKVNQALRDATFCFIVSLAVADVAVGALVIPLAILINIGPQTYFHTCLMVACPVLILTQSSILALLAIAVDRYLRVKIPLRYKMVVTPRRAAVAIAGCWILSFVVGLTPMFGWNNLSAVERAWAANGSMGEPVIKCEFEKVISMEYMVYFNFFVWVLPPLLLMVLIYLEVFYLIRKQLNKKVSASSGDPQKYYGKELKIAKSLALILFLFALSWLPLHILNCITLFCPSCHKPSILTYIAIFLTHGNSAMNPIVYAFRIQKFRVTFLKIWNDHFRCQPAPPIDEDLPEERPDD

[2] = target: Adenosine receptor A2a (Homo sapiens) (UniProt P29274); test: Displacement of [3H]CGS21680 from human recombinant A2A adenosine receptor expressed in HEK293 cells at 10 uM after 60 mins by liquid scintillation counting; type: cell-based
Sequence of Adenosine receptor A2a (Homo sapiens) (P29274 whole entry): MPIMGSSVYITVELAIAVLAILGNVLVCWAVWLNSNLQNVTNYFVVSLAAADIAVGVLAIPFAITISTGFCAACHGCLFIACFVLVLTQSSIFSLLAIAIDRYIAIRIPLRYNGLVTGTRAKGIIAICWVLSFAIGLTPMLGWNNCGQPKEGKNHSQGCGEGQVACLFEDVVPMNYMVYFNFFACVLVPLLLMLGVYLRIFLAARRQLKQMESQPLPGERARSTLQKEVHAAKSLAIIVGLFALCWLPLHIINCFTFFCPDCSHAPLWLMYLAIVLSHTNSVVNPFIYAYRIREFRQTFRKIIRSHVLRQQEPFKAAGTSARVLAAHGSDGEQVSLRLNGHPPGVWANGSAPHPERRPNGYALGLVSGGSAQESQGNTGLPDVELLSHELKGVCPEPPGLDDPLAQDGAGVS

[3] = target: Adenosine receptor A2a (Mus musculus) (UniProt Q60613); test: Displacement of [3H]CGS21680 from mouse A2A adenosine receptor expressed in HEK293 cells at 10 uM after 60 mins by liquid scintillation counting; type: cell-based
Sequence of Adenosine receptor A2a (Mus musculus) (Q60613 whole entry): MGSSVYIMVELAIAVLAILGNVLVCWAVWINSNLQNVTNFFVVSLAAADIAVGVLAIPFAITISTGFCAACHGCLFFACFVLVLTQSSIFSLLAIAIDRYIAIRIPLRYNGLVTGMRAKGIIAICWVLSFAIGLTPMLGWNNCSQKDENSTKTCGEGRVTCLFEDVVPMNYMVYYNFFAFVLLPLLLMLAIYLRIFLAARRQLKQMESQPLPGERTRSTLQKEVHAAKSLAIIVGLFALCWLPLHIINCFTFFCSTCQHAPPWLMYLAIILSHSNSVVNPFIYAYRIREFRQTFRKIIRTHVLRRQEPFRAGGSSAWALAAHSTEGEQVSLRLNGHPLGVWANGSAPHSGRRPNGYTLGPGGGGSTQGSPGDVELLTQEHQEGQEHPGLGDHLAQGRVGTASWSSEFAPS

Mus musculus [4] = test: Antinociceptive activity in chronic constriction injury neutropathic pain CD-1 mouse model assessed as time for peak protection at 3 umol/kg, po; type: functional
How it was run: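 Male CD-1 mice (25−30 g), chronic constriction injury of left sciatic nerve (Bennett model) under isoflurane. Dosed by gavage (3 μmol/kg, 0.2 mL) at peak mechano-allodynia on day 7; vehicle 10% DMSO in 0.5% methylcellulose. Paw withdrawal threshold (g) measured on the ipsilateral hind paw from 30 min to 5 h post dose. Expressed as % reversal, mean ± SEM over n animals.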

Mus musculus [5] = test: Antinociceptive activity in chronic constriction injury neutropathic pain CD-1 mouse model assessed as maximum protection on ipsilateral hind paw at 3 umol/kg, po after 30 mins to 5 hrs post dose relative to control; type: functional; conditions: CD-1, po
Mus musculus [6] = test: Antinociceptive activity in chronic constriction injury neutropathic pain CD-1 mouse model at 3 umol/kg, po after 3 hrs post dose relative to control; type: functional
[7] = Aqueous solubility of the compound at pH 7.4 by pION Method; type: physicochemical; conditions: buffer
[8] = Half life of the compound in simulated gastric fluid at pH 1.6; type: ADME; conditions: simulated gi fluid
[9] = Half life of the compound in simulated intestinal fluid at pH 6.5; type: ADME; conditions: simulated gi fluid
Plasma [10] = test: Fraction unbound in human plasma at 10 uM after 5 hrs by LC-MS/MS analysis; type: ADME, cell-free
Plasma [11] = test: Fraction unbound in rat plasma at 10 uM after 5 hrs by LC-MS/MS analysis; type: ADME, cell-free
Plasma [12] = test: Fraction unbound in mouse plasma at 10 uM after 5 hrs by LC-MS/MS analysis; type: ADME, cell-free
Cytochrome P450 1A2 = target: T2, Cytochrome P450 1A2 (Homo sapiens, UniProt P05177); test: Inhibition of CYP1A2 in human microsomes preincubated for 5 mins before substrate addition measured after 10 mins by LC/MS/MS analysis; type: ADME
T2 sequence (P05177 whole entry): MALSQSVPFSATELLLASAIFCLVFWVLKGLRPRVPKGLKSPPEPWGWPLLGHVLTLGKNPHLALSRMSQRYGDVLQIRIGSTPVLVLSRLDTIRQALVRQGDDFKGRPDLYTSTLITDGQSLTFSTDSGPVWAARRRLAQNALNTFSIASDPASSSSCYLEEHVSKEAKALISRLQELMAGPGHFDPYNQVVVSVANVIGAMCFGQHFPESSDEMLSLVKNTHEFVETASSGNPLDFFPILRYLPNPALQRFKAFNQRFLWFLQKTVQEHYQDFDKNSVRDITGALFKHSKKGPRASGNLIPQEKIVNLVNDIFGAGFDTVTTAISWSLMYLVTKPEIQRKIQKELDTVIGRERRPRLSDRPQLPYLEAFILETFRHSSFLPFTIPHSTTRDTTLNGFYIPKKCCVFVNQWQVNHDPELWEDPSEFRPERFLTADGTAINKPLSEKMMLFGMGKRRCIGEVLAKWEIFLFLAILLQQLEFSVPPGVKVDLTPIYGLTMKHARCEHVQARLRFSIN

Cytochrome P450 2C9 = Cytochrome P450 2C9 (Homo sapiens, UniProt P11712); test: Inhibition of CYP2C9 in human microsomes preincubated for 5 mins before substrate addition measured after 10 mins by LC/MS/MS analysis; type: ADME
Sequence of Cytochrome P450 2C9 (P11712 whole entry): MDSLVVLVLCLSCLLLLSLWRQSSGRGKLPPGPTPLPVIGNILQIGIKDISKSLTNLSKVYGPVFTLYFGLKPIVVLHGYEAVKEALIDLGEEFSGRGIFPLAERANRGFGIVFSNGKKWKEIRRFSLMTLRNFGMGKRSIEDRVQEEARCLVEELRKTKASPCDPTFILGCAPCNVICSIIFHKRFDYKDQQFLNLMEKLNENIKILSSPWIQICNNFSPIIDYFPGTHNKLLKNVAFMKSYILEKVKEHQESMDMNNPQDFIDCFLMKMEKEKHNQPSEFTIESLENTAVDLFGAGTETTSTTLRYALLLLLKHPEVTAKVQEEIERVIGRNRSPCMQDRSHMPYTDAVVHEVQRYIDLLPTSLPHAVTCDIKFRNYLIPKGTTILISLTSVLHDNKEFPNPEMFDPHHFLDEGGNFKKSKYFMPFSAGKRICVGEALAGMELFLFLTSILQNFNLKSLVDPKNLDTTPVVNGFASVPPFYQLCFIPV

Cytochrome P450 2C19 = Cytochrome P450 2C19 (Homo sapiens, UniProt P33261); test: Inhibition of CYP2C19 in human microsomes preincubated for 5 mins before substrate addition measured after 10 mins by LC/MS/MS analysis; type: ADME
Sequence of Cytochrome P450 2C19 (P33261 whole entry): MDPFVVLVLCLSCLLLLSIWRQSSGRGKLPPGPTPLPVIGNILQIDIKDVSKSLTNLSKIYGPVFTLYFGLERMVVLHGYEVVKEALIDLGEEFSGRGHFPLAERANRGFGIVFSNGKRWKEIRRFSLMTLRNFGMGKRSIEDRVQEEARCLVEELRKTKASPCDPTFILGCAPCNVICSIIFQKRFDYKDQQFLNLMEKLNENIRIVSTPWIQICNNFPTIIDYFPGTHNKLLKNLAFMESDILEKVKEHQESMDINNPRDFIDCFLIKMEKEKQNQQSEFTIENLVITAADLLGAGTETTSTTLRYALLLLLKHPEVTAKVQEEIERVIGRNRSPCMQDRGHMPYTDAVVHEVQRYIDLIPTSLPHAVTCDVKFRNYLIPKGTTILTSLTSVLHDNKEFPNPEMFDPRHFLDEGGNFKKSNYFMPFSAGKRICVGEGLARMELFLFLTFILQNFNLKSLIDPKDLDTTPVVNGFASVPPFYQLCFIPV

Cytochrome P450 2D6 = Cytochrome P450 2D6 (Homo sapiens, UniProt P10635); test: Inhibition of CYP2D6 in human microsomes preincubated for 5 mins before substrate addition measured after 10 mins by LC/MS/MS analysis; type: ADME
Sequence of Cytochrome P450 2D6 (P10635 whole entry): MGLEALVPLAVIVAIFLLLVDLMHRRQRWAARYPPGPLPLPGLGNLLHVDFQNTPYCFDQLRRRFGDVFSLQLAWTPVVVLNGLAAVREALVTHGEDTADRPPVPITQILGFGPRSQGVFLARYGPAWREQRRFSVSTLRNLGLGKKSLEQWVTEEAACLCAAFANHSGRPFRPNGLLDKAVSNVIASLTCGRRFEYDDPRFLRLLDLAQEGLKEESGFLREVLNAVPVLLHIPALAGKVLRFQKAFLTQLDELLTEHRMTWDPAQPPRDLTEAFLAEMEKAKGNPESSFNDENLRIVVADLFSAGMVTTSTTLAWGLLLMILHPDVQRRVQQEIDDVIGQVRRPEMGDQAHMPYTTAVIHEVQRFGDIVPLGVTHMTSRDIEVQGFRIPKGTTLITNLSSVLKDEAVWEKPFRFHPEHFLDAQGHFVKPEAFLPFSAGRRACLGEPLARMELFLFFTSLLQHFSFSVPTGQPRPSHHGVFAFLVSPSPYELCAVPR

Cytochrome P450 3A4 = Cytochrome P450 3A4 (Homo sapiens, UniProt P08684); test: Inhibition of CYP3A4 in human microsomes preincubated for 5 mins before substrate addition measured after 10 mins by LC/MS/MS analysis; type: ADME
Sequence of Cytochrome P450 3A4 (P08684 whole entry): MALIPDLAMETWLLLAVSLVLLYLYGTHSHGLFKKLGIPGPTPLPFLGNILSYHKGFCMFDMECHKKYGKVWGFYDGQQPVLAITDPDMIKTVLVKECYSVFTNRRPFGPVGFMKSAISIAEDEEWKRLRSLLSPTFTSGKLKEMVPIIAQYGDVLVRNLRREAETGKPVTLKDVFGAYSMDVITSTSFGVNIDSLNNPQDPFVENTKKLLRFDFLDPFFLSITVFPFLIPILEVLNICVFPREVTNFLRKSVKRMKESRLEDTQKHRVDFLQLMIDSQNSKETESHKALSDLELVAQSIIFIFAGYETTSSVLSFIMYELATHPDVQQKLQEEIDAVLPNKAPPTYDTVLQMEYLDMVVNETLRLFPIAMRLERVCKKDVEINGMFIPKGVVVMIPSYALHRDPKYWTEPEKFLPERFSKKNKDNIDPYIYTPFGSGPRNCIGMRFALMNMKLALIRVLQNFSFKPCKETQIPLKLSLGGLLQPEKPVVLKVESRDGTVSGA

CYP1A2 = CYP1A2 (Homo sapiens, UniProt P05177); test: Inhibition of CYP1A2 in human microsomes preincubated at 10 uM for 5 mins before substrate addition measured after 10 mins by LC/MS/MS analysis; type: ADME
CYP2C9 = CYP2C9 (Homo sapiens, UniProt P11712); test: Inhibition of CYP2C9 in human microsomes preincubated at 10 uM for 5 mins before substrate addition measured after 10 mins by LC/MS/MS analysis; type: ADME
Sequence of CYP2C9 (P11712 whole entry): as the sequence (P11712 whole entry) above

CYP2C19 = CYP2C19 (Homo sapiens, UniProt P33261); test: Inhibition of CYP2C19 in human microsomes preincubated at 10 uM for 5 mins before substrate addition measured after 10 mins by LC/MS/MS analysis; type: ADME
Sequence of CYP2C19 (P33261 whole entry): as the sequence (P33261 whole entry) above

CYP2D6 = CYP2D6 (Homo sapiens, UniProt P10635); test: Inhibition of CYP2D6 in human microsomes preincubated at 10 uM for 5 mins before substrate addition measured after 10 mins by LC/MS/MS analysis; type: ADME
Sequence of CYP2D6 (P10635 whole entry): as the sequence (P10635 whole entry) above

CYP3A4 = CYP3A4 (Homo sapiens, UniProt P08684); test: Inhibition of CYP3A4 in human microsomes preincubated at 10 uM for 5 mins before substrate addition measured after 10 mins by LC/MS/MS analysis; type: ADME
Sequence of CYP3A4 (P08684 whole entry): as the sequence (P08684 whole entry) above

Liver microsome [13] = test: Half life in rat liver microsomes at 100 uM by LC-MS/MS analysis; type: ADME
Liver microsome [14] = test: Half life in human liver microsomes at 100 uM by LC-MS/MS analysis; type: ADME
Liver = test: Half life in mouse liver microsomes at 100 uM by LC-MS/MS analysis; type: ADME
Liver microsome [15] = test: Intrinsic clearance in human liver microsomes assessed per mg protein at 100 uM by LC-MS/MS analysis; type: ADME

## CNC(=O)[C@@]12C[C@@H]1[C@@H](n1cnc3c(NC)nc(C#Cc4ccc(Br)s4)nc31)[C@H](O)[C@@H]2O
[1]
  inhibition: 18%
[2]
  inhibition: 19%
[3]
  inhibition: 10%
Mus musculus [4]
  Time: 1 h
Mus musculus [5]
  Emax at 3 µmol/kg: 100%
Mus musculus [6]
  Activity: 48.7%
[7]
  solubility: 0.0156 mg/mL (≈ 31 µM)
[8]
  t1/2: > 8 h
[9]
  t1/2: > 8 h
Plasma [10]
  Fu: 2.67%
Plasma [11]
  Fu: 4.04%
Plasma [12]
  Fu: 2.75%
Cytochrome P450 1A2
  IC50: > 7 µM
Cytochrome P450 2C9
  IC50: > 7 µM
Cytochrome P450 2C19
  IC50: > 7 µM
Cytochrome P450 2D6
  IC50: 7.4 µM
Cytochrome P450 3A4
  IC50: > 7 µM
CYP1A2
  inhibition at 10 min, 10 µM: 15%
CYP2C9
  inhibition at 10 min, 10 µM: 24.2%
CYP2C19
  inhibition at 10 min, 10 µM: 34%
CYP2D6
  inhibition at 10 min, 10 µM: 57.5%
CYP3A4
  inhibition at 10 min, 10 µM: 3.1%
Liver microsome [13]
  t1/2: 1.52 h
Liver microsome [14]
  t1/2: 3.42 h
Liver
  t1/2: 1.6 h
Liver microsome [15]
  CLH: 3.38 µL/min
